These results are taken from publication PMC6125788 (Molecular pharmaceutics, 2018).

In series [1] the test system is A375 cells. The series is described as follows: Phototoxicity and dark toxicity, Alamar Blue assay. The format is cell-based, human. To be noted: no irradiation, up to 1000 nM of IR700 equiv. A digest of the protocol:
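A375 cells were incubated overnight at 37 °C with free IR700 or PEG-IR700 conjugates at increasing concentrations (IR700 equiv.). Cells were then washed with fresh medium and kept unirradiated, as dark controls for the 660 nm photo-irradiation arm. Viability was measured 24 h later by Alamar Blue (4 h, fluorescence Ex 540/Em 590 nm); N = 4.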
On the technique in general: The colour change of resazurin is a common sign of viable cells or microbes.

In series [2] the test system is A375 cells. Briefly: Cellular uptake by flow cytometry in A375 cells. It is filed as cell-based, human. To be noted: free cRGDfK 10 μM. Put shortly:
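A375 cells grown in DMEM with 10% FBS and 1% penicillin/streptomycin at 37 °C, 5% CO2. Cells were exposed to untargeted or RGD-targeted PEG-IR700 conjugate for 4 h, with or without free cRGDfK (10 μM). They were then trypsinized to single cells, and cell-associated fluorescence was read by flow cytometry.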
Background: A flow cytometer gives signals particle by particle.

With `C[Si](C)(CCC[N+](CCCS(=O)(=O)[O-])(CCCS(=O)(=O)[O-])CCCS(=O)(=O)[O-])O[Si]1(O[Si](C)(C)CCC[N+](CCCS(=O)(=O)[O-])(CCCS(=O)(=O)[O-])CCCS(=O)(=O)[O-])n2c3c4ccccc4c2N=C2N=C(N=c4c5ccccc5c(n41)=NC1=NC(=N3)c3ccccc31)c1cccc(OCCCOC(=O)NCCCCCC(=O)ON3C(=O)CCC3=O)c12.[Na+].[Na+].[Na+].[Na+]` (centres unmarked) [IR700, IRDye 700DX], the cytotoxicity in dark result with A375 cells [1] is recorded as “no dark toxicity”.

Consider `N=C(N)NCCC[C@@H]1NC(=O)[C@H](CCCCN)NC(=O)[C@@H](Cc2ccccc2)NC(=O)[C@H](CC(=O)O)NC(=O)CNC1=O` [cRGDfK], for which the “effect of free peptide on uptake of RGD-8PEG-IR700” value in the series on A375 cells [2] is on record as “dramatically reduce the uptake”.
